According to PubChem BioAssay AID624290 (Broad Institute, 2012):
Values joined by “and” are separate entries in the source; they are usually repeats but may differ in a detail not shown here. Identical values can stand only once. Active and inactive are the calls of the source.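 Rule for the calls: active = compounds dimming the MITF-driven luciferase signal, with fitted AC50 at most twice the top tested dose; inconclusive = flat curves with moderate signal drop, or poor-quality fits; inactive = the rest.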

The molecules below were run on SK-MEL-5 TRPM1-promoter luciferase reporter, 24 h (assay: decrease of TRPM1 reporter luminescence in SK-MEL-5 – cell-based, dry powder samples, set 2, MITF inhibitor project, dose response (AID 624290)).
Summary of the method: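 System: TRPM1 promoter–luciferase reporter stably expressed in SK-MEL-5 melanoma cells / Schedule: 24 h compound exposure at 37 °C / Measured by: luciferase luminescence with SteadyGlo reagent, 5 min room-temperature incubation / Evaluation: luminescence change reflecting TRPM1 promoter activity, decrease as inhibition / Controls: parthenolide positive control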
`NC1=C(c2ccc(OC(F)(F)F)cc2)C(=O)c2ccccc2C1=O` showed an AC50 of 20.9 µM. `COc1ccc(C2=C(NC(=O)c3ccc(OC)cc3-c3cccc(OC)c3)C(=O)c3ccccc3C2=O)cc1` was tested, and the AC50 was > 70 µM (inactive). With `CCN(CC)CCNC1=C(Nc2ccccc2)C(=O)c2ccccc2C1=O` the AC50 was 1.66 µM. `O=C1C(NS(=O)(=O)c2ccc(Br)s2)=C(N2CCOCC2)C(=O)c2ccccc21` was tested, and the AC50 was 10.5 µM. Work on `CN1CCN(C2=C(Nc3ccccc3)C(=O)c3ccccc3C2=O)CC1` yielded an AC50 of 4.21 µM. With `O=C(NC1=C(N2CCOCC2)C(=O)c2ccccc2C1=O)c1ccccc1` the AC50 was 5.21 µM. Molecule `CCN1c2ccccc2NC2N=C(OC)C(c3ccccc3)C21` (stereo not drawn) has an AC50 of 2.44 µM. `COc1ccc(C2=C(NC(=O)c3ccccc3Cl)C(=O)c3ccccc3C2=O)cc1` showed an AC50 of 4.92 µM. With `O=C1C(Nc2ccccc2)=C(N2CCOCC2)C(=O)c2ccccc21` the AC50 was 7.25 µM and 6.91 µM. Work on `O=C1C(Nc2ccccc2)=C(N2CCSCC2)C(=O)c2ccccc21` yielded an AC50 of 11.9 µM. With `C=CCNC1=C(Nc2ccccc2)C(=O)c2ccccc2C1=O` the AC50 was 8.22 µM. `CCN1CCN(C2=C(NC(=O)c3ccccc3)C(=O)c3ccccc3C2=O)CC1` was tested, and the AC50 was 0.714 µM. Molecule `O=C(NC1=C(N2CCSCC2)C(=O)c2ccccc2C1=O)c1ccccc1` has an AC50 of 3.07 µM. Molecule `O=C1C(NS(=O)(=O)c2ccc(Br)cc2)=C(c2ccc(OC(F)(F)F)cc2)C(=O)c2ccccc21` has an AC50 of 10.4 µM. With `CN1CCN(C2=C(NS(=O)(=O)c3ccccc3)C(=O)c3ccccc3C2=O)CC1` the AC50 was 0.984 µM. For `COc1ccc(C(=O)NC2=C(c3ccccc3)C(=O)c3ccccc3C2=O)cc1`, the AC50 was 4.99 µM. `O=C(NC1=C(c2ccccc2)C(=O)c2ccccc2C1=O)c1ccccc1` was tested, and the AC50 was 3.73 µM. `COc1ccc(C2=C(NC(=O)c3cccc(OC)c3)C(=O)c3ccccc3C2=O)cc1` gave an AC50 of 7.97 µM. In the case of `O=C(NC1=C(c2ccccc2)C(=O)c2ccccc2C1=O)c1ccco1`, the AC50 is reported as 6.33 µM. `COc1cccc(C2=C(NC(=O)c3ccccc3)C(=O)c3ccccc3C2=O)c1` was tested, and the AC50 was 13.4 µM. In the case of `COc1ccc(C2=C(NC(C)=O)C(=O)c3ccccc3C2=O)cc1`, the AC50 is reported as 4.13 µM. With `NC1=CC(=O)c2ccccc2C1=O` the AC50 was 1.1 µM. For `O=C(NC1=C(c2ccc(OC(F)(F)F)cc2)C(=O)c2ccccc2C1=O)c1ccc(Br)cc1`, the AC50 was 16.3 µM. `COC1=C(NS(=O)(=O)c2ccccc2)C(=O)c2ccccc2C1=O` gave an AC50 of 4.56 µM. With `O=C(NC1=C(N2CCCCC2)C(=O)c2ccccc2C1=O)c1ccccc1` the AC50 was > 32 µM (inactive). With `C=CCNC1=C(NS(=O)(=O)c2cccs2)C(=O)c2ccccc2C1=O` the AC50 was 16 µM. In the case of `CCN(CC)CCCCNC1=C(Nc2ccccc2)C(=O)c2ccccc2C1=O`, the AC50 is reported as 5.75 µM. For `CN1CCN(C2=C(NC(=O)c3ccc(Br)cc3)C(=O)c3ccccc3C2=O)CC1`, the AC50 was 0.685 µM. `O=C(NC1=C(N2CCOCC2)C(=O)c2ccccc2C1=O)c1ccc(Br)cc1` showed an AC50 of 4.96 µM. `C[C@@H](NC1=C(Nc2ccccc2)C(=O)c2ccccc2C1=O)c1ccccc1` gave an AC50 of 6.71 µM. `O=C(NC1=C(N2CCSCC2)C(=O)c2ccccc2C1=O)c1ccc(Br)cc1` was tested, and the AC50 was 6.2 µM. For `O=C(NC1=C(N2CCN(c3ccccc3)CC2)C(=O)c2ccccc2C1=O)c1ccccc1`, the AC50 was 17.1 µM. In the case of `C=CCNC1=C(NCCCN(CC)CC)C(=O)c2ccccc2C1=O`, the AC50 is reported as 2.17 µM. `CN1CCN(C2=C(NS(=O)(=O)c3ccc(Br)s3)C(=O)c3ccccc3C2=O)CC1` gave an AC50 of 2.53 µM. In the case of `O=C1C(NS(=O)(=O)c2ccc(Br)cc2)=C(N2CCOCC2)C(=O)c2ccccc21`, the AC50 is reported as 6.22 µM. In the case of `NC1=C(c2ccccc2)C(=O)c2ccccc2C1=O`, the AC50 is reported as 5.86 µM. For `CCN1CCN(C2=C(Nc3ccccc3)C(=O)c3ccccc3C2=O)CC1`, the AC50 was 2.34 µM. `O=C(NC1=C(c2ccc(OC(F)(F)F)cc2)C(=O)c2ccccc2C1=O)c1ccccc1` gave an AC50 of 16.6 µM. Molecule `O=C1C(NS(=O)(=O)c2ccccc2)=C(N2CCCCC2)C(=O)c2ccccc21` has an AC50 of 21.5 µM. Molecule `CC(=O)NC1=C(c2ccc3c(c2)oc2ccccc23)C(=O)c2ccccc2C1=O` has an AC50 of 1.04 µM. Molecule `CC(=O)NC1=C(c2ccc(Oc3ccccc3)cc2)C(=O)c2ccccc2C1=O` has an AC50 of 17 µM. `O=C1C=C(Nc2ccccc2)C(=O)c2ccccc21` gave an AC50 of 4.03 µM. `C=CCNC1=C(NCCCN2CCOCC2)C(=O)c2ccccc2C1=O` showed an AC50 of 10.5 µM. Work on `C=CCNC1=C(NC(=O)c2ccccc2)C(=O)c2ccccc2C1=O` yielded an AC50 of 17.5 µM. Molecule `O=C1C(NS(=O)(=O)c2ccc(Br)s2)=C(N2CCCCC2)C(=O)c2ccccc21` has an AC50 of 16.6 µM. With `CCN1CCN(C2=C(NC(=O)c3ccc(Br)cc3)C(=O)c3ccccc3C2=O)CC1` the AC50 was 0.433 µM. `Cc1ccc(C(=O)NC2=C(c3ccccc3)C(=O)c3ccccc3C2=O)o1` showed an AC50 of 4.25 µM. For `COc1ccc(C2=C(NC(=O)c3ccccc3OC)C(=O)c3ccccc3C2=O)cc1`, the AC50 was 25.4 µM. In the case of `C=CCNC1=C(N2CCN(CC)CC2)C(=O)c2ccccc2C1=O`, the AC50 is reported as 4.69 µM. Molecule `C=CCNC1=C(N(C)C(C)=O)C(=O)c2ccccc2C1=O` has an AC50 of 0.0779 µM. Work on `CCN1CCN(C2=C(NS(=O)(=O)c3ccc(Br)s3)C(=O)c3ccccc3C2=O)CC1` yielded an AC50 of 2.97 µM. With `COc1ccc(C2=C(NC(=O)c3ccc4ccccc4c3)C(=O)c3ccccc3C2=O)cc1` the AC50 was > 70 µM (inactive). Work on `O=C1C(NS(=O)(=O)c2ccc(Br)cc2)=C(N2CCN(c3ccccc3)CC2)C(=O)c2ccccc21` yielded an AC50 of 21.3 µM. `C=CCNC1=C(NCCN(CC)CC)C(=O)c2ccccc2C1=O` gave an AC50 of 1.88 µM. `O=C1C(NS(=O)(=O)c2cccs2)=C(N2CCOCC2)C(=O)c2ccccc21` showed an AC50 of 10.2 µM. In the case of `C=CCNC1=C(Cl)C(=O)c2ccccc2C1=O`, the AC50 is reported as 2.22 µM and 1.94 µM. Molecule `CN1CCN(C2=C(NS(=O)(=O)c3ccc(Br)cc3)C(=O)c3ccccc3C2=O)CC1` has an AC50 of 1.59 µM. For `COc1cccc(-c2cc(C(=O)NC3=C(Cl)C(=O)c4ccccc4C3=O)ccc2OC)c1`, the AC50 was 2.5 µM. `C=CCNC1=C(N2CCOCC2)C(=O)c2ccccc2C1=O` showed an AC50 of 2.17 µM. With `O=C1C(NS(=O)(=O)c2ccc(Br)cc2)=C(N2CCSCC2)C(=O)c2ccccc21` the AC50 was 13.9 µM. Molecule `O=C(NC1=C(c2ccccc2)C(=O)c2ccccc2C1=O)c1ccc(Br)cc1` has an AC50 of 9.43 µM. `O=C(NC1=C(c2ccc(Oc3ccccc3)cc2)C(=O)c2ccccc2C1=O)c1ccccc1` was tested, and the AC50 was > 70 µM (inactive). `CC(=O)N(C)C1=C(N2CCCCC2)C(=O)c2ccccc2C1=O` showed an AC50 of 0.576 µM. `NC1=C(NC(=O)c2ccccc2)C(=O)c2ccccc2C1=O` showed an AC50 of 3.65 µM. `CC(=O)NC1=C(c2ccccc2)C(=O)c2ccccc2C1=O` was tested, and the AC50 was 4.94 µM. In the case of `O=C1C(NS(=O)(=O)c2ccccc2)=C(N2CCOCC2)C(=O)c2ccccc21`, the AC50 is reported as 10.5 µM. In the case of `CC(=O)NC1=C(c2cccc(Cl)c2)C(=O)c2ccccc2C1=O`, the AC50 is reported as 2.31 µM. `Cc1ccc(C(=O)NC2=C(c3ccc(OC(F)(F)F)cc3)C(=O)c3ccccc3C2=O)o1` gave an AC50 of 12.4 µM. In the case of `CC1CCN(CC(CS(=O)(=O)c2ccc([N+](=O)[O-])cc2)N2CCC(C)CC2)CC1` (stereo not drawn), the AC50 is reported as 3.87 µM. Work on `O=C(NC1=C(c2ccc(OC(F)(F)F)cc2)C(=O)c2ccccc2C1=O)c1ccccc1F` yielded an AC50 of 12 µM. `CCN1CCN(C2=C(NS(=O)(=O)c3cccs3)C(=O)c3ccccc3C2=O)CC1` was tested, and the AC50 was 2.8 µM. Work on `CCN(CC)CCCNC1=C(N(C)C(C)=O)C(=O)c2ccccc2C1=O` yielded an AC50 of 0.823 µM. `C=CCNC1=C(NCC=C)C(=O)c2ccccc2C1=O` was tested, and the AC50 was > 70 µM (inactive). `C=C1C(=O)OC2C1CC/C(C)=C\CCC1(C)OC21` (stereo not drawn) was tested, and the AC50 was 5.01 µM. With `COc1ccc(C(=O)NC2=C(c3ccc(OC(F)(F)F)cc3)C(=O)c3ccccc3C2=O)cc1` the AC50 was 34.1 µM. `O=C(NC1=C(c2ccc(OC(F)(F)F)cc2)C(=O)c2ccccc2C1=O)c1ccco1` gave an AC50 of 14.8 µM. `C=CCNC1=C(N2CCN(C)CC2)C(=O)c2ccccc2C1=O` was tested, and the AC50 was 4.58 µM. With `C=CCNC1=C(NS(=O)(=O)c2ccc(Br)cc2)C(=O)c2ccccc2C1=O` the AC50 was 6.19 µM. Work on `COc1ccc(C2=C(NC(=O)c3ccc(Cl)cc3)C(=O)c3ccccc3C2=O)cc1` yielded an AC50 of 12.2 µM. For `O=C1C(NS(=O)(=O)c2ccc(Br)s2)=C(N2CCSCC2)C(=O)c2ccccc21`, the AC50 was 12.1 µM. `O=C1C(NS(=O)(=O)c2ccc(Br)cc2)=C(N2CCCCC2)C(=O)c2ccccc21` gave an AC50 of 10.5 µM. `CC(=O)N(C)C1=C(N2CCN(C)CC2)C(=O)c2ccccc2C1=O` was tested, and the AC50 was 0.432 µM. `CC(=O)NC1=C(c2ccc(Cl)cc2)C(=O)c2ccccc2C1=O` showed an AC50 of 4.56 µM. Work on `COc1ccc(C(=O)NC2=C(c3ccc(OC)cc3)C(=O)c3ccccc3C2=O)cc1` yielded an AC50 of 5.86 µM. For `O=C1C(NCCCN2CCOCC2)=C(Nc2ccccc2)C(=O)c2ccccc21`, the AC50 was 7.78 µM. `CN1CCN(C2=C(NS(=O)(=O)c3cccs3)C(=O)c3ccccc3C2=O)CC1` gave an AC50 of 1.94 µM. For `COc1ccc(S(=O)(=O)N(C(C)=O)c2ccc(OC(C)=O)c3ccccc23)cc1[N+](=O)[O-]`, the AC50 was 6.36 µM. In the case of `O=C(NC1=C(Cl)C(=O)c2ccccc2C1=O)c1ccccc1`, the AC50 is reported as 0.806 µM. Work on `O=C1C(Nc2ccccc2)=C(NS(=O)(=O)c2ccccc2[N+](=O)[O-])C(=O)c2ccccc21` yielded an AC50 of 17.9 µM. `C=CCNC1=C(N2CCCCC2)C(=O)c2ccccc2C1=O` showed an AC50 of 0.614 µM. Work on `Cc1nc2ccccc2n1/N=C/c1ccc([N+](=O)[O-])s1` yielded an AC50 of 1.98 µM. Molecule `O=C1C(Nc2ccccc2)=C(N2CCCCC2)C(=O)c2ccccc21` has an AC50 of 9.81 µM. With `CCN1CCN(C2=C(NS(=O)(=O)c3ccc(Br)cc3)C(=O)c3ccccc3C2=O)CC1` the AC50 was 4.27 µM. Molecule `O=C1C(NS(=O)(=O)c2cccs2)=C(N2CCCCC2)C(=O)c2ccccc21` has an AC50 of 21.3 µM. `CCN(CC)CCCNC1=C(Nc2ccccc2)C(=O)c2ccccc2C1=O` was tested, and the AC50 was 2.01 µM. For `CN1CCN(C2=C(NC(=O)c3ccccc3)C(=O)c3ccccc3C2=O)CC1`, the AC50 was 0.524 µM. With `C=CCNC1=C(N2CCSCC2)C(=O)c2ccccc2C1=O` the AC50 was 5.12 µM. With `CC(=O)N(C)C1=C(N2CCOCC2)C(=O)c2ccccc2C1=O` the AC50 was 2.04 µM. With `O=C(CNc1cccc2ccccc12)N/N=C/c1ccc([N+](=O)[O-])o1` the AC50 was 1.52 µM. With `CCN1CCN(C2=C(N(C)C(C)=O)C(=O)c3ccccc3C2=O)CC1` the AC50 was 0.561 µM. `COc1ccc(C2=C(N)C(=O)c3ccccc3C2=O)cc1` showed an AC50 of 35.1 µM. Molecule `O=C1C(NS(=O)(=O)c2ccc(Br)cc2)=C(c2ccccc2)C(=O)c2ccccc21` has an AC50 of 18.5 µM. `COc1ccc(C2=C(NC(=O)c3cccc(Cl)c3)C(=O)c3ccccc3C2=O)cc1` was tested, and the AC50 was 15.1 µM.
